Structures are written as SMILES. Hit rate of the full screen: of about 65,000 compounds, about 1,200 (1.8%) were called active.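 Rule for the calls: active = activation above the mean activation of all tested compounds plus 3 SD (cut at about 50% in these data); inactive = the rest.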 Only a selection was taken, and actives are over-represented in it overall.

For the assay, the target named is Steroidogenic factor 1 (Homo sapiens) (UniProt Q13285). The assay can be described thus: activators of human SF-1, primary screen, cell-based, CHO-K1, Gal4-SF-1 LBD, luciferase luminescence (AID 522). The settings on record: CHO-K1 Gal4-SF-1 LBD luciferase reporter; at 10 µM; hits give high values; % increase over DMSO SF-1-specific signal. The method in brief: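 Material: Transient Gal4-SF-1 LBD reporter, CHO-K1 | Input: 4,000 cells/well | Dosing: One dose, 10 µM compound, 1% DMSO | Incubation: 20 h compound treatment, 37 °C | Detection: SteadyLite luciferase luminescence | Evaluation: Percent activation relative to DMSO median and mock-transfected background | Benchmarks: DMSO-treated SF-1-transfected cells as negative, DMSO-treated mock-transfected cells lacking SF-1 as background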
Sequence of Steroidogenic factor 1 (Homo sapiens) (Q13285 whole entry, looked up, the tested form may be a part): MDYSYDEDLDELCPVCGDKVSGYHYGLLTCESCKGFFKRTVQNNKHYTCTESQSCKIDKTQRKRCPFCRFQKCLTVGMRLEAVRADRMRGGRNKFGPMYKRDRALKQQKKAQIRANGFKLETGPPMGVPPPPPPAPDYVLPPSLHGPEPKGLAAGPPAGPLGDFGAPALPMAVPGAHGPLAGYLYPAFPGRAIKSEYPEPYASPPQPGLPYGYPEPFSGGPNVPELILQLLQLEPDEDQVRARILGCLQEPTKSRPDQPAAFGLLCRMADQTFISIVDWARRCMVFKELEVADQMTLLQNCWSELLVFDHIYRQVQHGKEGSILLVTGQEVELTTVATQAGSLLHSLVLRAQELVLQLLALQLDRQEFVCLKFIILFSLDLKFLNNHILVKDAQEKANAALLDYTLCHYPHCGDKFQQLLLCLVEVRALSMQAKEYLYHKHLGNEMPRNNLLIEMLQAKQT
Background: In a reporter assay the amount or activity of a reporter protein is the signal.
With `O=c1cc(Cn2nnc(-c3ccc(Cl)cc3)n2)nc2sccn12`, the activation was -5.8% (inactive).

For the compound `COc1ccc(CN(C(=O)c2cccs2)c2nccs2)cc1OC`, the activation was 7.7% (inactive).

Turning to `N#C/C=C1\Sc2ccccc2C(=O)N1CC(=O)N1CCN(S(=O)(=O)c2ccccc2)CC1`, the activation is 53.6% (active).

For `CCCCCNC(=O)Cc1ccc(OC)cc1`, the activation was -9.8% (inactive).

In the case of `O=C(Cc1ccccc1)n1nc(-c2ccccc2)nc1NCc1ccco1`, the activation was 50.5% (active).

For `CC(C)(C)NC(=O)Cn1nnc(-c2ccccc2Cl)n1`, the activation was 50% (active).

Turning to `Cc1ccc(C)c2[nH]c(=O)c(CCNC(=O)CC(C)C)cc12`, the activation is -11.8% (inactive).

Regarding `COCCOC(=O)C1=C(C)Nc2nc(C)nn2C1c1ccccc1` (stereo not given), the activation is 4.8% (inactive).

Regarding `N#Cc1c(NC(=O)CCCN2C(=O)c3ccccc3C2=O)oc(-c2ccccc2)c1-c1ccccc1`, the activation was 12.7% (inactive).

For the compound `CCc1ccccc1NC1c2ccccc2C(=O)N1c1cccnc1` (stereo not given), the activation was -5.1% (inactive).

Turning to `CCC(=O)Nc1cccc(NC(=O)c2cccnc2)c1`, the activation was -0.4% (inactive).

As to `O=C(O)Cc1ccc(NC(=O)c2cccs2)cc1`, the activation is -7.4% (inactive).

`COc1ccc(N=Cc2c(O)[nH]c3ccccc23)cc1OC`: the activation is 60.4% (active).

Regarding `Cn1c(CC(=O)Nc2ccccc2)nnc1SCC(=O)c1ccccc1`, the activation is 4.4% (inactive).

In the case of `Cc1cccc(-n2ncc3c(N4CCc5ccccc54)ncnc32)c1`, the activation was 33.4% (inactive).

On to `Cc1ccc(S(=O)(=O)Nc2ccc3ncccc3c2)cc1`, for which the activation was -16.8% (inactive).

`COc1ccc(N2C(=O)c3cccc4cccc(c34)C2=O)nn1`: the activation is 0.5% (inactive).

As to `CN(CCc1ccccn1)S(=O)(=O)c1ccc2c3c(cccc13)C(=O)N2`, the activation is 14.4% (inactive).

Consider `O=C(O)C1CCCCC1C(=O)Nc1ccc(Cl)cc1` (stereo not given), for which the activation was -2.8% (inactive).

For the compound `O=C(Nc1ccc(Oc2ccccc2)cc1)c1ccco1`, the activation was 44% (inactive).

Regarding `COc1ccc(C(=O)Nc2ccc(S(=O)(=O)Nc3onc(C)c3C)cc2)cc1OC`, the activation was -3.3% (inactive).

On to `CCCCCCOC(=O)NCC(O)c1ccccc1` (stereo not given), for which the activation was 52.5% (active).

Turning to `CCc1nnc(NC(=O)c2ccc(S(=O)(=O)NC3CCCCC3)cc2)s1`, the activation is 6.1% (inactive).

With `CCOc1ccc2cc(C#N)c(SCC(=O)OC)nc2c1`, the activation is 26.5% (inactive).

As for `c1ccc(-c2nnc3n2NC(c2ccc4c(c2)OCO4)S3)cc1` (stereo not given), the activation was -14.9% (inactive).

Consider `COc1cc(-c2nc(S(=O)(=O)c3ccc(Cl)cc3)c(N(C)C)o2)cc(OC)c1OC`, for which the activation is -17.6% (inactive).

In the case of `Cc1cccc(-n2nc3c(c2NC(=O)c2ccc(Br)o2)CSC3)c1C`, the activation is 9.6% (inactive).

As to `Cc1ccsc1-c1nc(CSCC(=O)NCCN2CCCC2)c(C)o1`, the activation is 3.6% (inactive).

With `COc1cc(N=Cc2c(O)[nH]c3ccccc23)cc(OC)c1OC`, the activation is -0.5% (inactive).

Consider `CCC1=C/C(=C\c2ccc3c(c2)OCO3)C(=O)S1`, for which the activation was 0.1% (inactive).

Take `Cc1ccccc1-c1nnn(CC(=O)c2ccc(S(=O)(=O)N3CCCC3)cc2)n1`: the activation is -10.4% (inactive).

On to `NC(=O)COc1ccc2c3c(c(=O)oc2c1)CCCCC3`, for which the activation is -7.8% (inactive).

`O=C(c1cnn2ccccc12)N1CCc2ccccc21`: the activation was 111% (active).

For `CCCCOc1ccc(NC(=O)CSCC(=O)OCC)cc1`, the activation was -6.4% (inactive).

On to `CCOC(=O)c1cc(NC(=O)c2cccnc2)cc(C(=O)OCC)c1`, for which the activation was -4.7% (inactive).

For the compound `CCCc1[nH]nc2c1C(c1ccc(Br)s1)C(C#N)=C(N)O2` (stereo not given), the activation was 15.9% (inactive).

With `COc1ccc(CCN(C)C(=O)C2CCCN(Cc3ccc(OC)c(OC)c3)C2)cc1OC` (stereo not given), the activation is 5.8% (inactive).

Take `COc1ccc(-c2noc(-c3cccc(OC)c3OC)n2)cc1OC`: the activation is 100% (active).

As to `COc1cc(C2C3C(=O)N(c4ccccc4)C(=O)C3ON2c2ccccc2)ccc1O` (stereo not given), the activation is 51.7% (active).

Regarding `Cc1ccc(C(=O)Nc2nnc(-c3ccncc3)s2)o1`, the activation was 21.8% (inactive).

As to `C=C(C)CSc1nc(N)c2c3c(sc2n1)CCC3`, the activation is 51.5% (active).

In the case of `CCOC(=O)CSc1nnc(CNc2nc(-c3ccccc3)cs2)n1C`, the activation is 11.1% (inactive).

`CC(C)C(NC(=O)OCc1ccccc1)C(=O)OCC(=O)N1C(C)CCCC1C` (stereo not given): the activation is -2.9% (inactive).

For the compound `CCN(CC)C(=O)CCC(=O)Nc1ccc(C(=O)OC)cc1`, the activation was -4.8% (inactive).

As to `CSC1=NCCN1C(=O)c1ccc(S(=O)(=O)N2CCOCC2)cc1`, the activation was -27.8% (inactive).

With `CCCn1c(O)c(CN2CCCC(C)C2)c(C)c(C#N)c1=O` (stereo not given), the activation was -4.9% (inactive).

On to `CCN1C(=O)c2cccc3c(N)ccc1c23`, for which the activation is 15.3% (inactive).

Take `CC(=O)Nc1ccn(Cc2c(F)cccc2Cl)n1`: the activation was 42.1% (inactive).

For `Cc1cc(C)nc(N2CCN(c3ncnc4c3oc3ccccc34)CC2)n1`, the activation was -8.8% (inactive).

For `Cn1c2c(c(=O)n(C)c1=O)C(c1ccc(O)cc1)Nc1ccccc1O2` (stereo not given), the activation was -0.7% (inactive).

As for `CCc1nnc(NC(=O)c2cccs2)s1`, the activation is 50% (active).

For the compound `Cc1nnc(NC(=O)CCC(=O)N2CCC(C)CC2)s1`, the activation was 0.2% (inactive).

Consider `CCCOc1cccc(C(=O)Nc2nnn(CCC)n2)c1`, for which the activation was 26.3% (inactive).

On to `Fc1ccc2nc(N3CCCCC3)sc2c1`, for which the activation is 43.3% (inactive).

For the compound `O=C(c1cc(-c2cccs2)on1)N1CCCCC1`, the activation was 41.3% (inactive).

As for `CCOC(=O)c1ccccc1NC(=O)CC1Nc2ccccc2NC1=O` (stereo not given), the activation was 3.2% (inactive).

For `CCOc1cccc(C(=O)Nc2cccnc2)c1`, the activation was 6.8% (inactive).

For the compound `CC(C)COC(=O)c1ccc(NC(=O)C2C3C=CC(C3)C2C(=O)O)cc1` (stereo not given), the activation was 63.7% (active).

As to `N#Cc1nc(Cc2ccccc2)oc1NCCc1ccccc1`, the activation was 63.4% (active).

For `COc1ccc2[nH]c(=O)c(-c3noc(-c4ccc(F)cc4)n3)cc2c1`, the activation was -0.1% (inactive).

As for `CC(=O)N1CCC(C(=O)Nc2nc(-c3ccccc3)ns2)CC1`, the activation is -1.6% (inactive).

Regarding `CCCC(=O)N=c1sc2cccc(F)c2n1C`, the activation is 17.9% (inactive).

In the case of `COc1ccc(NC(=O)c2ccc(OC)cc2)cc1`, the activation is 30.5% (inactive).

Take `COc1ccc(S(=O)(=O)N2CCCC(C(=O)Nc3ccc(NC(=O)c4ccccn4)cc3)C2)cc1` (stereo not given): the activation is 63.3% (active).

Take `CCS(=O)(=O)N1CCCC(C(=O)NCCCN(C)Cc2ccccc2)C1` (stereo not given): the activation is -14.4% (inactive).

As to `CC(C)NS(=O)(=O)c1ccc(NC(=O)c2cccnc2)cc1`, the activation was 33.9% (inactive).

As to `C=CCn1c(=O)c2ccccc2n2c(SCC(=O)N3CCCc4ccccc43)nnc12`, the activation is -8.3% (inactive).

For the compound `CCN(CC)S(=O)(=O)c1cc(C(=O)Nc2ccccn2)ccc1C`, the activation is 49.3% (inactive).

`Cn1c(=NC(=O)c2ccco2)sc2cccc(F)c21`: the activation is 91.8% (active).

`COc1ccc(C2C(C(=O)Nc3ccccc3OC)=C(C)Nc3nnnn32)c(OC)c1` (stereo not given): the activation is -6.7% (inactive).

In the case of `CCOC(=O)CSc1nnc(CNC(=O)c2ccco2)n1-c1ccc(F)cc1`, the activation was 3.4% (inactive).

Take `O=C(CSc1nnc(-c2ccco2)n1CC1CCCO1)c1ccccc1` (stereo not given): the activation is 16.7% (inactive).

Take `C=CCNC(=O)c1ccc(C)c(Br)c1`: the activation is -12.1% (inactive).

Turning to `Cc1ccc(C(=O)Nc2ccc3c(c2)OCO3)cc1S(=O)(=O)N1CCCCC1`, the activation was 22.6% (inactive).

Consider `O=C(Nc1ccc(-c2nnc(-c3ccccc3)o2)cc1)c1ccc(Br)o1`, for which the activation is 10.9% (inactive).

In the case of `CC(=O)c1ccc(NC(=O)N[C@@H](Cc2ccccc2)C(=O)O)cc1`, the activation was -21% (inactive).

For `Cc1cccc(-n2c(N)c(C(=O)N3CCN(C)CC3)sc2=S)c1`, the activation was 3.5% (inactive).

For `CCOC(=O)c1cnc(SCC(=O)NCc2ccco2)nc1N`, the activation is 19.1% (inactive).

For the compound `CCOc1ccc(Nc2oc(Cc3ccccc3)nc2C#N)cc1`, the activation was 39.8% (inactive).

In the case of `O=C(Cn1c(=O)sc2ccccc21)Nc1ccc2c(c1)OCCO2`, the activation was -9.9% (inactive).

Turning to `Cc1nnc(SCCCn2c(N3CCCCC3)nc3c2c(=O)[nH]c(=O)n3C)s1`, the activation is -12.6% (inactive).

Turning to `COc1ccccc1-c1cc(C(=O)N2CCCCC2)no1`, the activation was 82.1% (active).

Regarding `O=C(c1cccnc1NCc1ccccc1)N1CCOCC1`, the activation is -2.1% (inactive).

Regarding `COc1ccc(-n2ncc3c(N4CCCc5ccccc54)ncnc32)cc1`, the activation was 33.2% (inactive).

Regarding `CN(c1ccc(C(=O)N2CCc3ccccc3C2)cc1)S(C)(=O)=O`, the activation is 22.9% (inactive).

On to `O=C(CCC(=O)N1CCN(S(=O)(=O)c2ccccc2)CC1)NC1CCCc2ccccc21` (stereo not given), for which the activation is -3.9% (inactive).

`Cc1cc(NC(=O)c2cc(-c3cccs3)on2)nn1Cc1ccc(Cl)cc1`: the activation was -2.6% (inactive).

With `CS(=O)(=O)N1CCN(C(=O)Cc2ccccc2)CC1`, the activation was 3.5% (inactive).

On to `CC(C)(C)NC(=O)c1cc(NC(=O)c2ccco2)cc(NC(=O)c2ccco2)c1`, for which the activation is 22% (inactive).

As for `CC(C)c1ccc(NC(=O)NC2CCCCC2)cc1`, the activation was 100% (active).

With `Clc1ccc(Cc2nnc(-c3cccs3)o2)cc1`, the activation was 59.5% (active).

For the compound `COC(=O)c1sc(NC(=O)c2ccc(OC)cc2OC)nc1C`, the activation is -57.8% (inactive).

Take `CCN(CCCCOC(=O)c1ccc(OC)c(OC)c1)C(C)Cc1ccc(OC)cc1` (stereo not given): the activation was -10.3% (inactive).

In the case of `N#C/C(=C1\CCCN1)c1nc(-c2ccccc2)cs1`, the activation is 30% (inactive).

Regarding `CC(=O)Cc1nsc(NC(=O)c2csc3c2CCCC3)n1`, the activation is 18% (inactive).

On to `CC(Sc1sc(=S)sc1SC(C)C(=O)O)C(=O)O` (stereo not given), for which the activation is -6.9% (inactive).

For the compound `Cc1ccc(C(=O)Nc2nnc(-c3cccs3)s2)cc1C`, the activation is 80.9% (active).

`COc1ccc(OCC(=O)N2CCN(C(=O)COc3ccccc3)CC2)cc1`: the activation was -5.8% (inactive).

As to `O=C(Nc1ccc(Cl)cn1)c1cnn2cccnc12`, the activation was 63.8% (active).

Regarding `COc1ccccc1N1CCN(C(=O)c2cc(-c3ccc(Br)cc3)on2)CC1`, the activation was 3.2% (inactive).

The values are drawn from PubChem BioAssay AID522 (The Scripps Research Institute Molecular Screening Center, 2006).
